Sampled rows, rich in hits. Any-hit rate of the full collection: about 11%.
S1P1 ag-PAM: agonists and agonism potentiators of human S1P1 receptor; hit rate 0.57% among 56,000; P21453; activation, % at 9.5 µM; S1P1 CRE-bla cells, forskolin, beta-lactamase FRET, potentiator mode; S1P1 agonist co-added at EC20, 2 nM; 100% = saturating reference agonist, 0% = basal;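 active = activation above a cutoff set at the mean activation of all tested compounds plus 3 SD, cut at about 54% in these data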;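 note: forskolin at 4 µM as EC80 and the EC20 agonist is SEW2871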
Target sequence (P21453 whole entry, looked up): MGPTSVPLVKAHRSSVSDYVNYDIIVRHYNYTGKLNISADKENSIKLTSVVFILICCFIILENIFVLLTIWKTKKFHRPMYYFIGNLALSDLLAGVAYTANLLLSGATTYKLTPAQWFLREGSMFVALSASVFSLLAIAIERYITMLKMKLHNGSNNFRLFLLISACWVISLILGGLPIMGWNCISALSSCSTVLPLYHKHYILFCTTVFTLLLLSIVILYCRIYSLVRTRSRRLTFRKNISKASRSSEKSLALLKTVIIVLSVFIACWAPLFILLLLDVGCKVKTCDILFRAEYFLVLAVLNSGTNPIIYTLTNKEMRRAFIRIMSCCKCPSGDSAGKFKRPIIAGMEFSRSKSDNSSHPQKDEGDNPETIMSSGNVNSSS
M1 agonist: agonists of M1 muscarinic receptor; CHO-M1 cells, Fluo-4 calcium fluorescence, agonist mode; hits give high values; AID 626; B-score at 10 µM; hit rate 3% among 64,000;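 active = fluorescence rise, raw or as B-score row- and column-corrected plate score, outside the 99.7% band of its plate's samples, either direction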
M1 antag: M1 muscarinic receptor (rat) antagonism; CHO-M1 cells, Fluo-4 calcium, ACh EC80 antagonist mode; hits give low values; B-score at 10 µM; hit rate 3.4% among 64,000; AID 628;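 active = calcium fluorescence response, raw or row-and-column corrected B-score, differing from the plate sample mean either way at a set confidence level, mostly lower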
S1P3 ag: S1P3 (human) receptor agonism. Q99500. activation, % at 4.5 µM. AID 373. hit rate 0.1% among 60,000. S1P3 NFAT-BLA reporter cells, FRET ratio; relative to 1 µM S1P, basal subtracted;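 active = activation above the screen-wide mean plus 3 SD, cut at about 4.5% in these data, passing the limit was not always enough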
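Benchmarks: high control 1 µM S1P / System: stable CHO line with human S1P3, Gα16, NFAT-BLA reporter / Dosing: single compound concentration, 4.5 µM final / Timing: 4 h compound at 37 °C, 2 h substrate at RT / Measured by: FRET β-lactamase substrate fluorescence, excitation 405 nm, 460/535 nm emission ratio, background-subtracted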
D1 mod: D1 dopamine receptor (human) allosteric modulation. hit rate 5.9% among 58,000. B-score at 10 µM. HEK293 D1, CRE-luciferase, dopamine EC30 potentiation; actives deviate in either direction. P21728;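 active = luminescence count or its row- and column-corrected plate score outside the 99.7% band of the plate's sample wells, on either side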
TNAP act mid DEA: human TNAP activation, intermediate phosphate acceptor; P05186; 64,000 tested, under 10 active; AID 813; purified TNAP, CDP-star luminescence, 100 mM DEA, 30 min; hits give high values; scale: 0 levamisole-inhibited, 1 vehicle-only enzyme; activation factor at 20 µM;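 active = activation factor of at least 2 at 20 µM, relative to controls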
Numbers stand for hits; - = inactive; . = not tested or not shown.

SMILES	S1P1 ag-PAM	M1 agonist	M1 antag	S1P3 ag	D1 mod	TNAP act mid DEA
CCOC(=O)N1CCN(C(=O)c2ccc3c(=O)n(CCc4ccccc4)c(=S)[nH]c3c2)CC1	-	-	-	-	-	-
O=C(Nc1nc2ccccc2[nH]1)c1ccc(F)cc1	-	-	-	-	-6.41	-
c1ccc(C2=Nn3c(nnc3-c3n[nH]c4c3CCC4)SC2)cc1	-	-	-	-	-3.6	-
O=C(/C=C/Nc1ccc(F)cc1)c1ccco1	-	-	-	-	-7.3	-
COc1ccc(Cn2nnnc2C(c2cccs2)N2CCOCC2)cc1 (stereo not given)	-	-	2.3	-	-	-
O=C(Nc1nc(-c2ccc(Cl)s2)cs1)c1ccncc1	126	-	-	-	-	-
CCC(C)n1c(C)nc2c(c1=O)c1nc3ccccc3nc1n2-c1ccc2c(c1)OCCO2 (stereo not given)	-	-	-	-	-5.3	-
O=c1c(N2CCCCC2)coc2ccccc12	.	-	-	.	-	-
c1ccc(-c2noc(-c3ccc4ccccc4c3)n2)cc1	-	-	-	-	-7	-
CCn1c(=O)c2c3c(sc2n2c(SCc4ccc(F)cc4)nnc12)CCCC3	.	-	-	.	.	-
CCCCCSc1nc2c(c(=O)[nH]c(=O)n2C)n1CC	-	-	-	-	9	-
CC(NC(=O)Nc1ccc(F)cc1F)c1ccncc1 (stereo not given)	-	-	-	-	-	-
COc1cccc(-c2nc(-c3ccccn3)no2)c1OC	-	-	-	-	.	-
COc1ccccc1-c1cc(C(=O)Nc2ccccc2SC)no1	94	-	-	-	-	-
CCC(C)C(NC(=O)c1ccccc1NC(=O)c1ccc(OC)cc1)C(=O)NCc1ccco1 (stereo not given)	-	-	-	-	-4.7	-
CCC(C)NC(=O)C(NS(=O)(=O)c1ccc2c(c1)c(=O)n(C)c(=O)n2C)c1ccccc1 (stereo not given)	-	-	-	-	-5.6	-
COCCn1c(C)cc(C(=O)COC(=O)c2n[nH]c3ccccc23)c1C	-	-	-	-	-8.4	-
COC(=O)Cc1cc(=O)[nH]c(/N=C(\N)Nc2ccc(C)cc2C)n1	-	-	-	-	-5.2	-
CCOc1ccc2nc(-c3ccccc3)[nH]c2c1	-	-	-	-	-	-
Cc1cc(NC(=O)C(C)C)ncc1NC(=O)CCc1ccccc1	-	-	-	-	-	-
CCOC(=O)N1CCN(C(c2ccc(F)cc2)c2sc3nc(C)nn3c2O)CC1 (stereo not given)	-	-	-	-	-	-
COC(=O)c1ccc(C2NC(C(=O)O)CS2)cc1 (stereo not given)	-	-	-	-	-	-
O=C(c1ccc(Cl)cc1)N1CCCCC(Sc2nnc(-c3ccc4c(c3)OCO4)o2)C1=O (stereo not given)	-	-	-	-	-10	-
N#CCSc1nnc(-c2ccccc2)c(-c2ccccc2)n1	-	-	-	6.3	-	-
O=C(c1cccs1)N1CCN(CCc2ccccc2)CC1	-	-	-	-	-	-
SMILES	S1P1 ag-PAM	M1 agonist	M1 antag	S1P3 ag	D1 mod	TNAP act mid DEA
CC1CN(c2ccc(Oc3ccccc3)cc2)c2nc3c(c(=O)n(CC(N)=O)c(=O)n3C)n2C1 (stereo not given)	-	-	-	-	-	-
CN1CCN(Cc2nc(N)nc(Nc3ccc4c(c3)OCCO4)n2)CC1	-	-	1.3	-	-	-
COc1ccc(OC)c(C(=O)c2ccc(C(=O)N3CCCCC3)cc2)c1	-	-	-	-	-	-
Cc1c(NC(=O)C2CCCNC2=O)c(=O)n(-c2ccccc2)n1C (stereo not given)	-	-	0.69	-	-	-
CCOC(=O)CSc1nc2c(c(=O)[nH]c(=O)n2C)n1CCCc1ccccc1	-	.	.	-	-	-
CSc1nc(C)cc(OCC#N)n1	-	-	-	-	-	-
COc1ccc2nc(NC(=O)c3cccc(OCc4c(C)noc4C)c3)sc2c1	-	-	-	-	-	-
CCc1nn(CC(=O)NCCCN(CC)Cc2ccccc2)c(=O)c2cc3sccc3n12	-	-	-	-	-4.6	-
Cc1cc(OCC(=O)Nc2ccncc2)ccc1Br	-	-	-	-	-3.3	-
Cc1onc(-c2c(F)cccc2Cl)c1C(=O)NCc1ccccn1	-	-	-	-	-4.17	-
Cc1cccc(OCc2nnc3n2CCCCC3)c1	-	-	-	-	.	-
O=C1COc2ccc3ccccc3c2CN1	.	-	-	.	-	-
CCSc1nnc(NC(=O)c2cccc(OCc3c(C)noc3C)c2)s1	.	-	-	.	-	-
C=CCn1c(SCC(=O)c2cccs2)nc2sc(CC)cc2c1=O	93	-	-	-	-	-
Cc1cc(C)cc(C(=O)/C=C2\NC(=O)CS2)c1	-	-	-	-	-1.83	-
COc1cc(-c2nc3ccccn3c2NCC2CCCO2)ccc1O (stereo not given)	-	3.29	-	-	-	-
CCN1C(=Nc2ccc(Cl)cc2)SC/C1=C\C(=O)OC	-	-	-	-	-	-
COc1ccccc1-c1nn2c(-c3ccccc3Cl)nnc2s1	.	-2	-	-	-	-
COC(=O)c1cc(CSc2nnc(-c3ccccc3)c(-c3ccccc3)n2)oc1C	96	-	-	-	-	.
CCc1nn(CC(=O)NCCCN2CCCC2=O)c(=O)c2cc3sccc3n12	-	-	-	-	-	-
CCCCN(C)CCCNC(=O)CS(=O)Cc1nc(-c2ccc(OC)c(OC)c2)oc1C (stereo not given)	-	-	-	-	-	-
CCC(=O)Nc1cc2nn(-c3ccccc3)nc2cc1Cl	-	-	-	-	-5.4	-
COc1ccc(C(c2nnnn2C2CCCC2)N2CCc3ccccc3C2)cc1OC (stereo not given)	-	-	-	-	-	-
O=C(Nc1nsc(-c2ccccc2)n1)c1cccs1	-	-	-	-	-4.4	-
C=CCn1c(N)c(-c2nc3ccccc3n2C)sc1=S	-	-	-	-	-	-
SMILES	S1P1 ag-PAM	M1 agonist	M1 antag	S1P3 ag	D1 mod	TNAP act mid DEA
Cc1onc(-c2ccccc2Cl)c1C(=O)NCc1ccccn1	.	-	-	-	-	-
Cc1ccc(CNC(=O)C2CCN(S(=O)(=O)N3CCOCC3)CC2)cc1	-	-	-	-	-	-
Cc1ccccc1NC(=O)Cc1nc(CSc2nnc(C3CCCCC3)n2N)cs1	.	-	-	.	-	-
O=C(CN1C(=O)c2ccccc2S1(=O)=O)Nc1ccc(S(=O)(=O)N2CCCCCC2)cc1	-	-	-	-	-	-
O=C(NCc1ccccc1)N1CCN(c2ccc(Cl)c(Cl)c2)CC1	100	-	-	-	-	-
Cc1nnc(SCC(=O)N2CCC(c3noc4ccc(F)cc34)CC2)s1	69	-	-	-	-	-
COc1ccc(C2NC3=C(CCC3)C3(C#N)C4(N=C(N)C23C#N)OCCO4)cc1 (stereo not given)	-	-	-	-	-3.5	-
O=C(CCCSc1nc2ccccc2[nH]1)NC1=NCCS1	.	-	1.7	.	.	-
